Source: the M2OR odorant receptor database

Assays:
Conditions in all cases: stereoisomer not certain
[1] = target: T1, UniProt Q8VGC6
T1 sequence (whole entry): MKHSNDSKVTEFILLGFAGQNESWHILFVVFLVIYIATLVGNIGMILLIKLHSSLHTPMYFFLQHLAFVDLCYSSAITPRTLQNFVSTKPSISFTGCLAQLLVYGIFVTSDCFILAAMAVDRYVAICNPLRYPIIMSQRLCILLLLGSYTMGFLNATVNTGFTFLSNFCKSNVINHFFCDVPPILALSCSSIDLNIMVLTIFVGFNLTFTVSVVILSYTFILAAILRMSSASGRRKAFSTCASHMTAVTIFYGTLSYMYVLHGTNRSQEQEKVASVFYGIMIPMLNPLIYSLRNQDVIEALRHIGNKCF
In short: (§1)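 Each entry records the cell line, G-protein, co-transfected protein and tags used. Methods varied with the source, often transient luciferase assays in mammalian cell lines. A receptor–molecule pair is called responsive (active) if the original authors judged its signal statistically different from baseline and non-responsive (inactive) otherwise.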

[2] = target: T2, UniProt Q8VGD7
T2 sequence (whole entry): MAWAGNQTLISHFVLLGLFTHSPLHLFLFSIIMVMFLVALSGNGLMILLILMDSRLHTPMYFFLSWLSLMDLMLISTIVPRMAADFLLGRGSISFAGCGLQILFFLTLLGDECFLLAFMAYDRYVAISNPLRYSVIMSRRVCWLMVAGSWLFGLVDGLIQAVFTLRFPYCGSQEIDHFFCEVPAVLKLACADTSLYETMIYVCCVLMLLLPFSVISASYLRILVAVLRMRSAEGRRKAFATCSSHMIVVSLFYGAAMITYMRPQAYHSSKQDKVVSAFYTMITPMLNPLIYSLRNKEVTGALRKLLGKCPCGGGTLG
In short: as §1

[3] = target: T3, UniProt Q8VGH1
T3 sequence (whole entry): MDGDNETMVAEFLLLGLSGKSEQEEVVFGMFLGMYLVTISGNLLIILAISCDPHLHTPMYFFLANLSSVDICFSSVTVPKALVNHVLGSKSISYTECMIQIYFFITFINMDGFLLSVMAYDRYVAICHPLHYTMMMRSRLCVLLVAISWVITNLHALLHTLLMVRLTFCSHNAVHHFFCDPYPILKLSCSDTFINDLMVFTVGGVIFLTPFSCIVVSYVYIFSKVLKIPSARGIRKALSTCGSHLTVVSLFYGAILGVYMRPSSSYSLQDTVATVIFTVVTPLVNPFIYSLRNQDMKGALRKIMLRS
In short: as §1

[4] = target: T4, UniProt Q8VGJ1
T4 sequence (whole entry): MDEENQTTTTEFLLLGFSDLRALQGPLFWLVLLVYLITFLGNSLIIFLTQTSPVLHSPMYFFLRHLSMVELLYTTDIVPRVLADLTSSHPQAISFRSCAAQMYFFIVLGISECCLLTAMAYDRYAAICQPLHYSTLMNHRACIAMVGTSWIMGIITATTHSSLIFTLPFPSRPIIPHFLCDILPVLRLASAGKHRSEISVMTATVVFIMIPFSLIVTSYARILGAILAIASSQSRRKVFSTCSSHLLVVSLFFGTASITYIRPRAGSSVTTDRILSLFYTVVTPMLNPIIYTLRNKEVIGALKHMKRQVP
In short: as §1

[5] = target: T5, UniProt Q8VGJ3
T5 sequence (whole entry): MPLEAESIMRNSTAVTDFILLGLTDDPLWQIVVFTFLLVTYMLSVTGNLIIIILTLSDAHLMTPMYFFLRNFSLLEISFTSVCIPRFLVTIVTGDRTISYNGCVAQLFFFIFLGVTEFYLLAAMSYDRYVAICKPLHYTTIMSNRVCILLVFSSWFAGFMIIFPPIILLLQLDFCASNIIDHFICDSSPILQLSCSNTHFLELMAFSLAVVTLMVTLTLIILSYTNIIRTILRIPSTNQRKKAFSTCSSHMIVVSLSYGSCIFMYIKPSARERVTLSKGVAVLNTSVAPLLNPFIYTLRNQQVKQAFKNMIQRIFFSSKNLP
In short: as §1

[6] = target: T6, UniProt Q8VGJ5
T6 sequence (whole entry): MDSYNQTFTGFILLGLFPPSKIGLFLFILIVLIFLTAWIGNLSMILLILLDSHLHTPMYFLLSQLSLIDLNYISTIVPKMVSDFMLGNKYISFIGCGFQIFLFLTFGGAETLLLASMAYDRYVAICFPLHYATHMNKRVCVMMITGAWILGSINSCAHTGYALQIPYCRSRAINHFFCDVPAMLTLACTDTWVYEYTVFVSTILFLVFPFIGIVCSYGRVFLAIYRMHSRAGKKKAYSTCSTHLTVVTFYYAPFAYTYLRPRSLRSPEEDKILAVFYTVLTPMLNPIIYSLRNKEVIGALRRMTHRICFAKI
In short: as §1

[7] = target: T7, UniProt Q8VGL0
T7 sequence (whole entry): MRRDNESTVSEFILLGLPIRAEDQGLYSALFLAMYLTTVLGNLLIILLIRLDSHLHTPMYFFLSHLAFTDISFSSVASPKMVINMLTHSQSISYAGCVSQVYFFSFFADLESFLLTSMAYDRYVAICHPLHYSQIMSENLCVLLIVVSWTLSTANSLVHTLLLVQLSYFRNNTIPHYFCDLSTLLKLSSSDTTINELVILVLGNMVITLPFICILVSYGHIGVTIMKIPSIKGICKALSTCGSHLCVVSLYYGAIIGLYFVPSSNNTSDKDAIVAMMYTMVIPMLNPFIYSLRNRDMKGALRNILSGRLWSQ
In short: as §1

[8] = target: T8, UniProt Q8VGL7
T8 sequence (whole entry): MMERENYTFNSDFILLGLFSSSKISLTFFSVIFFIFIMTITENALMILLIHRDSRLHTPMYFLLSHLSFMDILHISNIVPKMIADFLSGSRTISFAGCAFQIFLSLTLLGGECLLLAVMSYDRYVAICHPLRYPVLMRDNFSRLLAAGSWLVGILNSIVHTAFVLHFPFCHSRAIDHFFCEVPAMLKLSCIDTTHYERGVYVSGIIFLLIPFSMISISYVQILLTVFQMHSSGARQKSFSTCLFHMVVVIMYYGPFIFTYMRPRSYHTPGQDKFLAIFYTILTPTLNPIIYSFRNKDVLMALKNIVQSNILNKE
In short: as §1

[9] = target: T9, UniProt Q8VGM2
T9 sequence (whole entry): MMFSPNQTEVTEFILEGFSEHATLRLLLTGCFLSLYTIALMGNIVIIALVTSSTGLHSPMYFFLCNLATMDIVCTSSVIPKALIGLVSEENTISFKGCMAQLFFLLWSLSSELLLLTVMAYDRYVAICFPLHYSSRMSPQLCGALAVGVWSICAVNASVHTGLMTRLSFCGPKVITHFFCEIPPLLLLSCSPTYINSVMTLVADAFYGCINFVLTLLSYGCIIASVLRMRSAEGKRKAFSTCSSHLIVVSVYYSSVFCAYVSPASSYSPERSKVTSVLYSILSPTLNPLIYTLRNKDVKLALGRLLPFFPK
In short: as §1

[10] = target: T10, UniProt Q8VGP6
T10 sequence (whole entry): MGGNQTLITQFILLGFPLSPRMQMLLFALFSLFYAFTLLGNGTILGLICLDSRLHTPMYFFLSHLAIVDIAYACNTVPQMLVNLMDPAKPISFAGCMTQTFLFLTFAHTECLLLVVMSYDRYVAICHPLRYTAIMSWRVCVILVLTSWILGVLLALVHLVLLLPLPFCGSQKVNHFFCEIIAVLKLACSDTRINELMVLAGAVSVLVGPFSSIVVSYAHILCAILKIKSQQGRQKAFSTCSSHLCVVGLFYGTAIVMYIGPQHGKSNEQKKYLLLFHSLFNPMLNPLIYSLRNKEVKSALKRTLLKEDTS
In short: as §1

[11] = target: T11, UniProt Q8VGQ3
T11 sequence (whole entry): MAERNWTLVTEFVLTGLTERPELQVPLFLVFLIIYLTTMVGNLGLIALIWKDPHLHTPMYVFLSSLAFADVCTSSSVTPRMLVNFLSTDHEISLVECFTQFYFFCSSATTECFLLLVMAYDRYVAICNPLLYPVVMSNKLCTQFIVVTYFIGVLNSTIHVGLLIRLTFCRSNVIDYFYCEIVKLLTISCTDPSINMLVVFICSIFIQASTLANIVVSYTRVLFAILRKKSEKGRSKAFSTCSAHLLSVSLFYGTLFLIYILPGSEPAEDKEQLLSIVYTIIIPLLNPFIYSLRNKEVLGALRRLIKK
In short: as §1

[12] = target: T12, UniProt Q8VGT4
T12 sequence (whole entry): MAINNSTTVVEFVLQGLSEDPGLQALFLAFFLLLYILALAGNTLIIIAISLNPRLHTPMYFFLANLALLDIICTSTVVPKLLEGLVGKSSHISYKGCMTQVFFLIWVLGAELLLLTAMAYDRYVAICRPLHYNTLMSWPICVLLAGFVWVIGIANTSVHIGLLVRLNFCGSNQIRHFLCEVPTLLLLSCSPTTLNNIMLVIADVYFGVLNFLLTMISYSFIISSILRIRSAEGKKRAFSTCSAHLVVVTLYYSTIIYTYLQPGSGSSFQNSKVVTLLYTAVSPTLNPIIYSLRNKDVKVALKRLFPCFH
In short: as §1

[13] = target: T13, UniProt Q8VGU3
T13 sequence (whole entry): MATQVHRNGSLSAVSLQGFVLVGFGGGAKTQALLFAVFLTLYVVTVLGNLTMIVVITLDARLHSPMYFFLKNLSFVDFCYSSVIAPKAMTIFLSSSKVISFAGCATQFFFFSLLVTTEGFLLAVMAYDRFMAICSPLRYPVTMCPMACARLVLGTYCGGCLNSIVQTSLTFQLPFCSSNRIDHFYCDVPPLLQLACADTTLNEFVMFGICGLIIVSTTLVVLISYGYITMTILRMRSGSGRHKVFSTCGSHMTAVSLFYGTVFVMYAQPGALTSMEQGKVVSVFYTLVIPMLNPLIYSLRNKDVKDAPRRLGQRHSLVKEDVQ
In short: as §1

[14] = target: T14, UniProt Q8VGV1
T14 sequence (whole entry): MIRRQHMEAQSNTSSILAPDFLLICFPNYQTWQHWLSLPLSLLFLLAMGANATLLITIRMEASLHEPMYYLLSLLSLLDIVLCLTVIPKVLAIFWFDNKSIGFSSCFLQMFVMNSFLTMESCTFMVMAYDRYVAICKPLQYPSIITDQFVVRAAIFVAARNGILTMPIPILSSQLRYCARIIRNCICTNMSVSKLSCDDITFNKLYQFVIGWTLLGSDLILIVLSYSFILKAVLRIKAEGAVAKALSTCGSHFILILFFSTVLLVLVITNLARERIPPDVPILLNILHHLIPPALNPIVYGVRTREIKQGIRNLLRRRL
In short: as §1

[15] = target: T15, UniProt Q8VGV7
T15 sequence (whole entry): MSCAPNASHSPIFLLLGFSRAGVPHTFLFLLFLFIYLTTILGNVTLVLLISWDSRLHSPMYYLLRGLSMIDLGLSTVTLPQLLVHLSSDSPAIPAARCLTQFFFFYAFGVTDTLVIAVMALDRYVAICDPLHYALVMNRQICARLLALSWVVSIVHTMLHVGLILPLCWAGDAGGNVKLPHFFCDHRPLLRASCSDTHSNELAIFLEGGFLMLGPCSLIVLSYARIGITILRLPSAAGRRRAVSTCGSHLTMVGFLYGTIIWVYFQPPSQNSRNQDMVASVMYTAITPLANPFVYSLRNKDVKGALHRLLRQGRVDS
In short: as §1

[16] = target: T16, UniProt Q8VGX3
T16 sequence (whole entry): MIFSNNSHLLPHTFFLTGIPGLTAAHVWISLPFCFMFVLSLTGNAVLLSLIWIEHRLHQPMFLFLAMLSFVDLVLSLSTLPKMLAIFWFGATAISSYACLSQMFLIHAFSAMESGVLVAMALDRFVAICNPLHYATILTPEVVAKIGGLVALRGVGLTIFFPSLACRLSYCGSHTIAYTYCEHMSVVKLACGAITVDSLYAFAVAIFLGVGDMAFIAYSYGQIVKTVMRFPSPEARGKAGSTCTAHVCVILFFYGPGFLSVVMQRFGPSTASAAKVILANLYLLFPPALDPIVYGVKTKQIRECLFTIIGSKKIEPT
In short: as §1

[17] = target: T17, UniProt Q8VGX5
T17 sequence (whole entry): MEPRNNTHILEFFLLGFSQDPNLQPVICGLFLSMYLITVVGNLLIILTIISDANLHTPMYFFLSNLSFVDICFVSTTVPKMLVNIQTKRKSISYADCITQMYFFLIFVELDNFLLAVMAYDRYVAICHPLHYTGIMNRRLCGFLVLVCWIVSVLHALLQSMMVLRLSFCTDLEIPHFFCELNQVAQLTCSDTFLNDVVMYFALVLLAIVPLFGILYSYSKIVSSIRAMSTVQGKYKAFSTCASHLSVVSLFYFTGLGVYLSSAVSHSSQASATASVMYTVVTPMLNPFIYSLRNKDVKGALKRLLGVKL
In short: as §1

Measured: odorant receptor agonist call

CCCCCCC(C)=O
active: [1] | [6]
inactive: all other assays above

CCCC(=O)C(C)=O
inactive: all assays above

C=C(C)C1CCC2(C)OC2C1 (stereo not given)
inactive: [1] | [5] | [7] | [13] | [15] | [16] | [17]

CCCCCCCCCCO
active: [1] | [10]
inactive: all other assays above

C=CCOC(=O)CCCCCC
inactive: all assays above
